Measurements taken from PMC7165017 (Inorganic chemistry, 2019).
Read-outs that look alike come from different tables or passages of the source.

Tests used:
[1] = Solution stability study by 1H NMR; format: physicochemical; settings: DMSO-d6/phosphate buffer 3:7 (v/v), within 12 h
Summary of the method: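 Complexes were monitored by 1H NMR in DMSO-d6 or DMF-d7 mixed 1:9 (v/v) with degassed 20 mM phosphate buffer (pD 7.4, 4 mM NaCl). Spectra were taken at 25 °C at time points up to 24 h. Free ligands were monitored in DMSO-d6/phosphate buffer 3:7 (v/v).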

[2] = system: Hep G2 cells; test: MTT cell viability assay, Hep G2; format: cell-based, human; settings: read-out: IC50 ± SD, Hep G2, 48 h, normoxia (∼15% O2)
Summary of the method: (§1)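 Media: Hep G2 in MEM, MIA PaCa-2 in DMEM, MDA-MB-231 in DMEM/F-12, each with 10% FBS and antibiotics. Cells were seeded at 6 × 10^3 per well and kept 48 h at 37 °C, 5% CO2. Medium was renewed, then compound was added (DMSO ≤0.2%, vehicle-matched) for 48 h in triplicate wells. MTT (1 mg mL−1) ran 3 h; formazan was dissolved in DMSO and read at 595 nm versus untreated wells. IC50 came from a four-parameter variable-slope fit, ≥3 independent experiments. Hypoxic MDA-MB-231 cells were kept at 1.5% O2 for ≥2 passages beforehand.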

[3] = system: microtubule network in MDA-MB-231 cells; test: Immunofluorescence study of microtubule network disruption; format: cell-based, human; settings: 12 h; cisplatin 50 μM, colchicine 100 nM (controls)
Summary of the method: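 5 × 10^4 MDA-MB-231 cells were grown on glass coverslips for 48 h, then treated 12 h (vehicle 0.1% DMSO). Fixation used 4% paraformaldehyde for 10 min and 100 mM glycine quench, followed by 3% BSA/PBST block for 20 min. Rabbit monoclonal anti-α-tubulin (1:400, 2 h) was followed by AlexaFluor 488 anti-rabbit (1:1000, 2 h, dark) and DAPI mount. Confocal imaging used a 63× objective. Microtubule-network perimeter was averaged over ≥10 treated versus ≥10 untreated cells and expressed as relative perimeter.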

[4] = system: MIA PaCa-2 cells; test: MTT cell viability assay, MIA PaCa-2; format: cell-based, human; settings: read-out: IC50 ± SD, MIA PaCa-2, 48 h, normoxia (∼15% O2)
Summary of the method: as §1

[5] = system: MDA-MB-231 cells; test: MTT cell viability assay, MDA-MB-231; format: cell-based, human
Summary of the method: as §1

SMILES	hydrolysis of ligand into amine and aldehyde [1]	disruption of the microtubule network [3]	further results
COc1cc(N=Cc2ccccc2O)cc(OC)c1OC [Complex L1, 2-{[(3,4,5-Trimethoxyphenyl)imino]-methyl}phenol]	~80%		
COc1cccc(C=Nc2cc(OC)c(OC)c(OC)c2)c1O [Complex L3, 2-Methoxy-6-{[(3,4,5-trimethoxyphenyl)imino]-methyl}phenol]	~80%		
[NH2][Pt]([NH2])([Cl])[Cl] [CDDP, cisplatin, reference compound]		did not observe any disruption of the microtubule formation	IC50 [2]: 14.3 ± 0.8 µM; IC50 [4]: 31.8 ± 4.8 µM; IC50 ([5]; read-out: IC50 ± SD, MDA-MB-231 (hypo), 48 h, hypoxia (1.5% O2)): 37.8 ± 2.3 µM; IC50 ([5]; read-out: IC50 ± SD, MDA-MB-231, 48 h, normoxia (∼15% O2)): 37.2 ± 2.5 µM
COc1cc2c(c(OC)c1OC)-c1ccc(OC)c(=O)cc1[C@@H](NC(C)=O)CC2 [colchicine, reference compound]		exhibited microtubule network damage	
